Laboratory results as given in ChEMBL document CHEMBL3272186, “Synthesis of new cyclic nucleotides and their differential stimulatory effects on thyroid function in mice” (J Med Chem, 1976).

How the values were obtained:
Mus musculus [1] = assay: Induction of radioiodine secretion from 14 days iodine-poor diet fed mouse thyroid assessed as blood [125I] level at 6 mg/kg, iv after 2 hrs pretreated with 10 ug L-thyroxine and [125-I] relative to control by McKenzie Bioassay; format: functional, Thyroid gland
Outline: (§1)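 Weanling female mice (14–16 g) fed an iodine-poor diet for 14 days, then given 10 μg L-thyroxine sc and 6–8 μCi 125I ip, with L-thyroxine (1 mg/l) in drinking water for 3 days. On day 4, cyclic nucleotides were given into the tail vein as sodium salts in aqueous solution, pH 7.4. Orbital-sinus blood was sampled at 0 and 2 h and γ-counted. Result is cpm(2 h)/cpm(0 h) × 100; mean of about six animals per dose.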

Mus musculus [2] = assay: Induction of radioiodine secretion from 14 days iodine-poor diet fed mouse thyroid assessed as blood [125I] level at 15 mg/kg, iv after 2 hrs pretreated with 10 ug L-thyroxine and [125-I] relative to control by McKenzie Bioassay; format: functional, Thyroid gland; outline: as §1
Mus musculus [3] = assay: Induction of radioiodine secretion from 14 days iodine-poor diet fed mouse thyroid assessed as blood [125I] level at 60 mg/kg, iv after 2 hrs pretreated with 10 ug L-thyroxine and [125-I] relative to control by McKenzie Bioassay; format: functional, Thyroid gland
Mus musculus [4] = assay: Induction of radioiodine secretion from 14 days iodine-poor diet fed mouse thyroid assessed as blood [125I] level at 30 mg/kg, iv after 2 hrs pretreated with 10 ug L-thyroxine and [125-I] relative to control by McKenzie Bioassay; format: functional, Thyroid gland; outline: as §1
[5] = Toxicity in iv dosed mouse; format: organism-based; details: in vivo
Outline: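 Female mice (14–16 g, post-weaning) kept 14 days on an iodine-poor diet. They were then given 10 μg L-thyroxine sc and 6–8 μCi 125I ip, followed by L-thyroxine 1 mg/l in drinking water for 3 days. On day 4, cyclic nucleotides were injected into the tail vein as sodium salts in aqueous solution, pH 7.4, at 6–60 mg/kg. Deaths were recorded per dose group of about six animals.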

[6] = Stability of the compound assessed as hydrolysis in presence of phosphodiesterase; format: ADME
Mus musculus [7] = assay: Induction of serum thyroxine level in Swiss mouse measured per 100 ml at 1 mg, iv after 1 hr by radioimmunoassay (reference value: 4.20 +/- 0.25 to 6.06 +/- 0.36 ug); format: functional
Mus musculus [8] = assay: Induction of radioiodine secretion from 14 days iodine-poor diet fed mouse thyroid assessed as blood [125I] level at 45 mg/kg, iv after 2 hrs pretreated with 10 ug L-thyroxine and [125-I] relative to control by McKenzie Bioassay; format: functional, Thyroid gland; outline: as §1
Mus musculus [9] = assay: Induction of serum thyroxine level in Swiss mouse measured per 100 ml at 1 mg, iv after 2 hrs by radioimmunoassay (reference value: 4.20 +/- 0.25 to 6.06 +/- 0.36 ug); format: functional

| Compound | Activity (Mus musculus [1]) | Activity (Mus musculus [2]) | Activity (Mus musculus [3]) | Activity (Mus musculus [4]) | LD50 [5] | Stability [6] | serum T4 (Mus musculus [7]) | Activity (Mus musculus [8]) | serum T4 (Mus musculus [9]) |
| --- | --- | --- | --- | --- | --- | --- | --- | --- | --- |
| Nc1ncnc2c1nc(Br)n2[C@@H]1O[C@@H]2COP(=O)([O-])O[C@H]2[C@H]1O.[Na+] | 248% | 284% | 488% | 331% |  |  |  |  |  |
| CCCC(=O)Nc1ncnc2c1ncn2[C@@H]1O[C@@H]2COP(=O)([O-])O[C@H]2[C@H]1OC(=O)CCC.[Na+] |  |  | 245% | 136% | > 200 mg/kg | Stable | 5.15 µg/dL |  |  |
| CCCC(=O)Nc1ncnc2c1nc(SCc1ccccc1)n2[C@@H]1O[C@@H]2COP(=O)([O-])O[C@H]2[C@H]1OC(=O)CCC.[Na+] | 116% | 170% | 123% | 141% |  |  |  |  |  |
| CCCC(=O)Nc1ncnc2c1nc(SC)n2[C@@H]1O[C@@H]2COP(=O)([O-])O[C@H]2[C@H]1OC(=O)CCC.[Na+] |  | 150% | 174% | 125% | > 200 mg/kg |  |  |  |  |
| CCCC(=O)O[C@@H]1[C@@H]2OP(=O)([O-])OC[C@H]2O[C@H]1n1c(SC)nc2c(N)ncnc21.[Na+] |  |  |  | 156% | > 200 mg/kg |  |  | 110% |  |
| CCCC(=O)Nc1ncnc2c1nc(N)n2[C@@H]1O[C@@H]2COP(=O)([O-])O[C@H]2[C@H]1OC(=O)CCC.[Na+] |  |  | 164% | 146% | > 200 mg/kg |  |  |  |  |
| Nc1ncnc2c1nc(SCc1ccccc1)n2[C@@H]1O[C@@H]2COP(=O)([O-])O[C@H]2[C@H]1O.[Na+] | 135% | 183% |  | 195% |  |  |  |  |  |
| CSc1nc2c(N)ncnc2n1[C@@H]1O[C@@H]2COP(=O)([O-])O[C@H]2[C@H]1O.[Na+] | 492% | 645% |  | 804% |  |  | 6.32 µg/dL |  | 6.47 µg/dL |
| Nc1ncnc2c1nc(N)n2[C@@H]1O[C@@H]2COP(=O)([O-])O[C@H]2[C@H]1O.[Na+] | 226% | 663% |  | 607% |  |  | 6.84 µg/dL | 818% |  |
| CCCC(=O)Nc1ncnc2c1nc(S)n2[C@@H]1O[C@@H]2COP(=O)([O-])O[C@H]2[C@H]1O.[Na+] |  | 139% | 630% | 342% | > 200 mg/kg |  |  |  |  |
| [N-]=[N+]=Nc1nc2c(N)ncnc2n1[C@@H]1O[C@@H]2COP(=O)([O-])O[C@H]2[C@H]1O.[Na+] | 227% | 594% |  | 633% |  |  | 6.19 µg/dL |  |  |
| CCCC(=O)Nc1ncnc2c1nc(O)n2[C@@H]1O[C@@H]2COP(=O)([O-])O[C@H]2[C@H]1OC(=O)CCC.[Na+] |  | 184% | 582% | 500% | > 200 mg/kg |  | 5.58 µg/dL |  |  |
| CCCC(=O)Nc1ncnc2c1nc(SC)n2[C@@H]1O[C@@H]2COP(=O)([O-])O[C@H]2[C@H]1O.[Na+] |  | 121% | 533% | 204% | > 200 mg/kg |  |  |  |  |
| CCCC(=O)Nc1ncnc2c1nc(S)n2[C@@H]1O[C@@H]2COP(=O)([O-])O[C@H]2[C@H]1OC(=O)CCC.[Na+] |  | 154% | 238% | 177% | > 200 mg/kg |  | 4.3 µg/dL |  |  |
| CCCC(=O)Nc1ncnc2c1nc(SCc1ccccc1)n2[C@@H]1O[C@@H]2COP(=O)([O-])O[C@H]2[C@H]1O.[Na+] |  | 146% | 197% | 122% | > 200 mg/kg |  |  |  |  |
| CCCC(=O)O[C@@H]1[C@@H]2OP(=O)([O-])OC[C@H]2O[C@H]1n1c(S)nc2c(N)ncnc21.[Na+] |  | 155% | 190% | 153% | > 200 mg/kg |  |  |  |  |
| Nc1ncnc2c1nc(S)n2[C@@H]1O[C@@H]2COP(=O)([O-])O[C@H]2[C@H]1O.[Na+] | 136% |  |  |  |  |  |  |  |  |
| Nc1ncnc2c1nc(O)n2[C@@H]1O[C@@H]2COP(=O)([O-])O[C@H]2[C@H]1O.[Na+] |  | 114% |  |  |  |  |  |  |  |
| CSc1nc2c(N)ncnc2n1[C@@H]1O[C@H](COP(=O)(O)O)[C@@H](O)[C@H]1O |  |  |  | 112% |  |  | 4.44 µg/dL |  | 4.78 µg/dL |
| [Cl-].[Na+] [SODIUM CHLORIDE] |  |  |  |  |  |  | 6 µg/dL |  | 5.83 µg/dL |
